The values that follow come from ChEMBL document CHEMBL4680134, “Structural optimization of natural product nordihydroguaretic acid to discover novel analogues as AcrB inhibitors” (Eur J Med Chem, 2020).

The target in data set [1] is T1, Multidrug efflux pump subunit AcrB (Escherichia coli (strain K12)) (UniProt P31224).
T1 sequence (whole entry): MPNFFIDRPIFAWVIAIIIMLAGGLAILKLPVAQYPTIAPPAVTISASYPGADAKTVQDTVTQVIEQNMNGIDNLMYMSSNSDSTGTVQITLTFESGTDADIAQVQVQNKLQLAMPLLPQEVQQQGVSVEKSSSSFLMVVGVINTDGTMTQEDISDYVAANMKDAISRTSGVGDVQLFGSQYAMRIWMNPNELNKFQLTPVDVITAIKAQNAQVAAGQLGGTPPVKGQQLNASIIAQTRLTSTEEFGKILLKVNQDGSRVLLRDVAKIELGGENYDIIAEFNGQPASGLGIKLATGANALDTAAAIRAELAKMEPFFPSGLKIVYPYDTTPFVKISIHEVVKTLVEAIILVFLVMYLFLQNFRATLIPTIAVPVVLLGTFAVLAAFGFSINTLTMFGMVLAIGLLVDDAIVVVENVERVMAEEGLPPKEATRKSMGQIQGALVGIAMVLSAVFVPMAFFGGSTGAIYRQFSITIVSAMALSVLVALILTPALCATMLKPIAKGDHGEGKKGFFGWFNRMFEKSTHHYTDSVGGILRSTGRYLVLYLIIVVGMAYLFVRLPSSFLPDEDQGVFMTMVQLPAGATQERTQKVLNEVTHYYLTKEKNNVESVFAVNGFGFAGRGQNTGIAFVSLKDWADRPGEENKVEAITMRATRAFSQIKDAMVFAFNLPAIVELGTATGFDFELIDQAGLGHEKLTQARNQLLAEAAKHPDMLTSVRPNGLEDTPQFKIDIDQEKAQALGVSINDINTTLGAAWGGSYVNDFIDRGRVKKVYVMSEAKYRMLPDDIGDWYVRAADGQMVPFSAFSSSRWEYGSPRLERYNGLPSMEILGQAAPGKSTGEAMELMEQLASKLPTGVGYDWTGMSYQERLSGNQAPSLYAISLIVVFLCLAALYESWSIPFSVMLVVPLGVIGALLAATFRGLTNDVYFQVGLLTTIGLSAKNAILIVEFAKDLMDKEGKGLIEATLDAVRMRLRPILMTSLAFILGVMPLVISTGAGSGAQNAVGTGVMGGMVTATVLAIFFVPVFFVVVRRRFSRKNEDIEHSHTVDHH
The data set is described as follows: Inhibition of AcrB in Escherichia coli BW25113 assessed as potentiation of erythromycin induced antibacterial activity by measuring erythromycin MIC at 16 ug/ml measured after 18 hrs by checkerboard titration method (reference value: 64 ug/ml). As to conditions: dose 16.0 µg/ml.

Data set [2] addresses T1, Multidrug efflux pump subunit AcrB (Escherichia coli (strain K12)). Briefly: Inhibition of AcrB in Escherichia coli BW25113 assessed as potentiation of chloramphenicol induced antibacterial activity by measuring chloramphenicol MIC at 128 ug/ml measured after 18 hrs by checkerboard titration method (reference value: 8 ug/ml). Particulars: dose 128.0 µg/ml.
Data set [3] shares this target. The data set is described as follows: Inhibition of AcrB in Escherichia coli BW25113 assessed as potentiation of rifampicin induced antibacterial activity by measuring rifampicin MIC at 32 ug/ml measured after 18 hrs by checkerboard titration method (reference value: 16 ug/ml). As to conditions: dose 32.0 µg/ml.
Data set [4] in a line: Growth inhibition of Escherichia coli harboring AcrB deletion mutant at 64 ug/ml after 18 hrs by broth microdilution assay. As to conditions: dose 64 µg/ml. Put shortly: (§1)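 MIC determined by 96-well broth microdilution in E. coli BW25113 expressing AcrB ((+)AcrB) and an isogenic acrB-deleted strain ((-)AcrB). Used to set the compound concentrations for synergy testing that produce no direct antibacterial effect.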

Data set [5] addresses T1, Multidrug efflux pump subunit AcrB (Escherichia coli (strain K12)). The data set is described as follows: Inhibition of AcrB in Escherichia coli BW25113 assessed as potentiation of erythromycin induced antibacterial activity by measuring erythromycin MIC at 32 ug/ml measured after 18 hrs by checkerboard titration method (reference value: 64 ug/ml). As to conditions: dose 32.0 µg/ml.

For data set [6] the target is unchanged. The data set is described as follows: Inhibition of AcrB in Escherichia coli BW25113 assessed as potentiation of tetraphenylphosphonium induced antibacterial activity by measuring tetraphenylphosphonium MIC at 64 ug/ml measured after 18 hrs by checkerboard titration method (reference value: 1024 ug/ml). As to conditions: dose 64.0 µg/ml.
Data set [7] shares this target. The data set is described as follows: Inhibition of AcrB in Escherichia coli BW25113 assessed as potentiation of chloramphenicol induced antibacterial activity by measuring chloramphenicol MIC at 64 ug/ml measured after 18 hrs by checkerboard titration method (reference value: 8 ug/ml). Particulars: dose 64.0 µg/ml.
Data set [8] has the same target. The data set is described as follows: Inhibition of AcrB in Escherichia coli BW25113 assessed as potentiation of levofloxacin induced antibacterial activity by measuring levofloxacin MIC at 64 ug/ml measured after 18 hrs by checkerboard titration method (reference value: 0.06 ug/ml). As to conditions: dose 64.0 µg/ml.
Data set [9] has the same target. Briefly: Inhibition of AcrB in Escherichia coli BW25113 assessed as potentiation of tetraphenylphosphonium induced antibacterial activity by measuring tetraphenylphosphonium MIC at 32 ug/ml measured after 18 hrs by checkerboard titration method (reference value: 1024 ug/ml). As to conditions: dose 32.0 µg/ml.
For data set [10] the target is unchanged. The data set is described as follows: Inhibition of AcrB in Escherichia coli BW25113 assessed as potentiation of erythromycin induced antibacterial activity by measuring erythromycin MIC at 64 ug/ml measured after 18 hrs by checkerboard titration method (reference value: 64 ug/ml). As to conditions: dose 64.0 µg/ml.
A short description of data set [11]: Growth inhibition of Escherichia coli BW25113 expressing AcrB at 512 ug/ml after 18 hrs by broth microdilution assay. Particulars: dose 512 µg/ml. Put shortly:
as §1
In general terms: Dilution methods test growth across graded concentrations, often in twofold steps.

The target of data set [12] is T1, Multidrug efflux pump subunit AcrB (Escherichia coli (strain K12)). Briefly: Inhibition of AcrB in Escherichia coli BW25113 assessed as potentiation of rifampicin induced antibacterial activity by measuring rifampicin MIC at 128 ug/ml measured after 18 hrs by checkerboard titration method (reference value: 16 ug/ml). Particulars: dose 128.0 µg/ml.
Data set [13] shares this target. Briefly: Inhibition of AcrB in Escherichia coli BW25113 assessed as potentiation of chloramphenicol induced antibacterial activity by measuring chloramphenicol MIC at 32 ug/ml measured after 18 hrs by checkerboard titration method (reference value: 8 ug/ml). Particulars: dose 32.0 µg/ml.
For data set [14] the target is unchanged. Briefly: Inhibition of AcrB in Escherichia coli BW25113 assessed as potentiation of rifampicin induced antibacterial activity by measuring rifampicin MIC at 64 ug/ml measured after 18 hrs by checkerboard titration method (reference value: 16 ug/ml). Particulars: dose 64.0 µg/ml.
Data set [15] shares this target. Briefly: Inhibition of AcrB in Escherichia coli BW25113 assessed as potentiation of levofloxacin induced antibacterial activity by measuring levofloxacin MIC at 32 ug/ml measured after 18 hrs by checkerboard titration method (reference value: 0.06 ug/ml). Particulars: dose 32.0 µg/ml.
The target is the same in data set [16]. The data set is described as follows: Inhibition of AcrB in Escherichia coli BW25113 assessed as potentiation of tetraphenylphosphonium induced antibacterial activity by measuring tetraphenylphosphonium MIC at 128 ug/ml measured after 18 hrs by checkerboard titration method (reference value: 1024 ug/ml). Particulars: dose 128.0 µg/ml.
The target is the same in data set [17]. Briefly: Inhibition of AcrB in Escherichia coli BW25113 assessed as potentiation of levofloxacin induced antibacterial activity by measuring levofloxacin MIC at 128 ug/ml measured after 18 hrs by checkerboard titration method (reference value: 0.06 ug/ml). Particulars: dose 128.0 µg/ml.

Take `O=C(NCCc1ccc(O)c(O)c1)c1ccc(O)c(O)c1`: the MIC in [1] came to 64 µg/mL; in data set [2] it was 2 µg/mL; in [3], 16 µg/mL; in data set [5], 32 µg/mL; in [6] it was 512 µg/mL; in [7] it was 2 µg/mL. In addition, the MIC turned out to be 0.06 µg/mL in data set [8]; 512 µg/mL in data set [9]; 32 µg/mL in [10]; 16 µg/mL in [12]; 4 µg/mL in [13]; 16 µg/mL in [14]. Besides, the results for the MIC in [15], in data set [16] and in data set [17] were 0.06 µg/mL, 512 µg/mL and 0.06 µg/mL, respectively. Also, the “growth inhibition (GI)” value in [4] and in data set [11] was “Non-Toxic” in each case.

As for `Nc1cc(N)cc(C(=O)NCCc2ccc(O)c(O)c2)c1`, the MIC in data set [1] worked out at 64 µg/mL; in [2], 8 µg/mL; in data set [3], 16 µg/mL; in data set [5], 32 µg/mL; in data set [6] it was 512 µg/mL; in [7] it was 8 µg/mL. Also, the MIC is 0.06 µg/mL in data set [8]; 512 µg/mL in data set [9]; 32 µg/mL in data set [10]; 16 µg/mL in [12]; 8 µg/mL in data set [13]; 16 µg/mL in [14]. For the same compound, the MIC amounted to 0.06 µg/mL in data set [15], 512 µg/mL in data set [16] and 0.06 µg/mL in [17]. The “growth inhibition (GI)” value in data set [4] and in data set [11] was “Non-Toxic” in each case.

Take `Oc1ccc(CCCCCCc2ccc(O)c(O)c2)cc1O`: the MIC in [1] was 64 µg/mL; in data set [2], 8 µg/mL; in data set [3], 16 µg/mL; in data set [5] it was 64 µg/mL; in data set [6], 512 µg/mL; in [7], 8 µg/mL. The MIC was found to be 0.06 µg/mL in data set [8]; 512 µg/mL in data set [9]; 64 µg/mL in data set [10]; 16 µg/mL in [12]; 8 µg/mL in data set [13]; 16 µg/mL in data set [14]. In addition, the MIC amounted to 0.06 µg/mL in [15], 512 µg/mL in data set [16] and 0.06 µg/mL in data set [17]. The “growth inhibition (GI)” value in [4] and in data set [11] was “Non-Toxic” each time.

For `Oc1ccc(CCCc2ccc(O)c(O)c2)cc1O`, the MIC in data set [1] was 64 µg/mL; in data set [2] it was 8 µg/mL; in data set [3], 16 µg/mL; in [5], 64 µg/mL; in data set [6], 512 µg/mL; in [7] it was 8 µg/mL. In addition, the MIC in [8] was found to be 0.06 µg/mL; in data set [9], 1020 µg/mL; in [10] it was 32 µg/mL; in [12] it was 16 µg/mL; in data set [13], 8 µg/mL; in data set [14], 16 µg/mL. Besides, the MIC in data set [15] is 0.06 µg/mL; in [16] it was 512 µg/mL; in [17], 0.06 µg/mL. Also, the “growth inhibition (GI)” value in [4] and in data set [11] was “Non-Toxic” in each case.
